ChEMBL document CHEMBL3526048, “In vitro metabolism of rivoglitazone, a novel peroxisome proliferator-activated receptor γ agonist, in rat, monkey, and human liver microsomes and freshly isolated hepatocytes” (Drug Metab Dispos, 2011)

How the values were obtained:
[1] = target: T1, Cytochrome P450 2C8 (Homo sapiens, UniProt P10632); assay: Activity of human CYP2C8 expressed in microsomes isolated from baculovirus infected insect cell assessed as enzyme-mediated compound formation treated with [14C]-rivoglitazone at 20 uM after 2 hrs by radio-HPLC/LC-MS/MS analysis in presence of NADPH-generating system; type: ADME
T1 sequence (P10632 whole entry): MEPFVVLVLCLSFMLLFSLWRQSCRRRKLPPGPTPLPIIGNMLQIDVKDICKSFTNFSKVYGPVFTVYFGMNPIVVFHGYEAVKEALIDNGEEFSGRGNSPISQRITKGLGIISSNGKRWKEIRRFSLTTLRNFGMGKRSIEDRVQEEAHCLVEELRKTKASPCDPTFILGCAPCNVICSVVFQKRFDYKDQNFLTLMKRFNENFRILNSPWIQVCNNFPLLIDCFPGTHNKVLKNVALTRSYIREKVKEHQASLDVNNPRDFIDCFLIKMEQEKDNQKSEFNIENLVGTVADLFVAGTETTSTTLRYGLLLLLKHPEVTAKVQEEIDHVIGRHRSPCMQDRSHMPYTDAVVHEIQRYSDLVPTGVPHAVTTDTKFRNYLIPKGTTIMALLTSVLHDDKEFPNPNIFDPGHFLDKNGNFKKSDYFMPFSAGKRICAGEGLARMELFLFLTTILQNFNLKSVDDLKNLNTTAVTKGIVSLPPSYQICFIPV
In short: (§1)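 Baculovirus/insect-cell microsomes expressing single human CYPs, 1 mg/ml protein, with 50 mM potassium phosphate (pH 7.4) or 100 mM Tris-HCl (pH 7.5). NADPH-generating system: 2 mM NADP⁺, 20 mM glucose 6-phosphate, 2 units/ml G6PDH, 10 mM MgCl₂. [¹⁴C]rivoglitazone at 20 μM, 2 h at 37°C with shaking. Control used insect-cell control supersomes. Stopped with acetonitrile; supernatant concentrated under nitrogen; metabolites analysed by radio-HPLC, LC-MS and LC-MS/MS.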

[2] = target: T2, Cytochrome P450 1A2 (Homo sapiens, UniProt P05177); assay: Activity of human CYP1A2 expressed in microsomes isolated from baculovirus infected insect cell assessed as enzyme-mediated compound formation treated with [14C]-rivoglitazone at 20 uM after 2 hrs by radio-HPLC/LC-MS/MS analysis in presence of NADPH-generating system; type: ADME; in short: as §1
T2 sequence (P05177 whole entry): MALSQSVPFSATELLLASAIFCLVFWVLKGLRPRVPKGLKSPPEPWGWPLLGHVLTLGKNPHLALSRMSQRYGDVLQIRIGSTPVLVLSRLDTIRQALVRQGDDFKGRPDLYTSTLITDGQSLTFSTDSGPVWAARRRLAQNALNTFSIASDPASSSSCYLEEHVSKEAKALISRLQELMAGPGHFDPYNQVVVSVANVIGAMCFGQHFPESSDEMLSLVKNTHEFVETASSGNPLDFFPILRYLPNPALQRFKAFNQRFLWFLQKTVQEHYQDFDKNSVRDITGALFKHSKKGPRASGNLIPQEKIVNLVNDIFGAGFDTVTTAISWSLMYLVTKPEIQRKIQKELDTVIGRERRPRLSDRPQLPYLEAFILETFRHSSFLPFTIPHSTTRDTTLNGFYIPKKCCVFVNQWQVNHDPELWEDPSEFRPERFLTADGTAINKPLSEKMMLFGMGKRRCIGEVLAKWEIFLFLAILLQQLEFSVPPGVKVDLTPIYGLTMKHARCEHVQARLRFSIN

[3] = target: Cytochrome P450 2D6 (Homo sapiens, UniProt P10635); assay: Activity of human CYP2D6 expressed in microsomes isolated from baculovirus infected insect cell assessed as enzyme-mediated 2-((4-((2,4-dioxothiazolidin-5-yl)methyl)phenoxy)methyl)-1-methyl-1H-benzo[d]imidazol-6-yl hydrogen sulfate formation at 20 uM after 2 hrs by radio-HPLC/LC-MS/MS analysis; type: ADME
In short: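 Baculovirus-insect-cell microsomes expressing the human CYP (1 mg/ml protein) were incubated with [14C]rivoglitazone (20 μM) in 50 mM potassium phosphate (pH 7.4) or 100 mM Tris-HCl (pH 7.5) with an NADPH-generating system (2 mM NADP+, 20 mM glucose 6-phosphate, 2 units/ml G6PDH, 10 mM MgCl2) for 2 h at 37°C. Insect-cell control supersomes served as the control. Reactions were stopped with acetonitrile, and the concentrated supernatants were analysed by radio-HPLC, LC-MS and LC-MS/MS.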

[4] = Drug metabolism in rat hepatocytes assessed as formation of 2-mercapto-3-(4-((6-methoxy-1-methyl-1H-benzo[d]imidazol-2-yl)methoxy)phenyl)propanoic acid at 30 uM after 3 hrs by radio-HPLC/LC-MS/MS analysis in presence of UDPGA, UDPGA/SAM and NADPH-generating system; type: ADME, cell-based, Hepatocyte
[5] = Drug metabolism in monkey hepatocytes assessed as formation of 2-hydroxy-3-(4-((6-methoxy-1-methyl-1H-benzo[d]imidazol-2-yl)methoxy)phenyl)propanamide at 30 uM after 3 hrs by radio-HPLC/LC-MS/MS analysis in presence of NADPH-generating system and NADPH-generating system/SAM; settings: cynomolgus monkey
[6] = Drug metabolism in monkey hepatocytes assessed as formation of 2-mercapto-3-(4-((6-methoxy-1-methyl-1H-benzo[d]imidazol-2-yl)methoxy)phenyl)propanoic acid at 30 uM after 3 hrs by radio-HPLC/LC-MS/MS analysis in presence of UDPGA, UDPGA/SAM and NADPH-generating system; settings: cynomolgus monkey
[7] = target: T2, Cytochrome P450 1A2; assay: Activity of human CYP1A2 expressed in microsomes isolated from baculovirus infected insect cell assessed as enzyme-mediated 2-((4-((2,4-dioxothiazolidin-5-yl)methyl)phenoxy)methyl)-1-methyl-1H-benzo[d]imidazol-6-yl hydrogen sulfate formation at 20 uM after 2 hrs by radio-HPLC/LC-MS/MS analysis; type: ADME; in short: as §1
[8] = target: T3, Cytochrome P450 3A5 (Homo sapiens, UniProt P20815); assay: Activity of human CYP3A5 expressed in microsomes isolated from baculovirus infected insect cell assessed as enzyme-mediated 2-hydroxy-3-(4-((6-methoxy-1-methyl-1H-benzo[d]imidazol-2-yl)methoxy)phenyl)propanamide formation at 20 uM after 2 hrs by radio-HPLC/LC-MS/MS analysis in presence of NADPH-generating system and NADPH-generating system/SAM; type: ADME
In short: (§2)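 cDNA-expressed human CYP3A5 in baculovirus-insect-cell microsomes (1 mg/ml protein) was incubated with [¹⁴C]rivoglitazone (20 μM) in 50 mM potassium phosphate (pH 7.4) or 100 mM Tris-HCl (pH 7.5). NADPH-generating system: 2 mM NADP⁺, 20 mM glucose 6-phosphate, 2 units/ml G6PDH, 10 mM MgCl₂. Incubation ran 2 h at 37°C with shaking; insect-cell control supersomes served as control. Acetonitrile stop, supernatant concentrated, then radio-HPLC, LC-MS and LC-MS/MS.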

[9] = target: T3, Cytochrome P450 3A5; assay: Activity of human CYP3A5 expressed in microsomes isolated from baculovirus infected insect cell assessed as enzyme-mediated 3-(4-((6-methoxy-1-methyl-1H-benzo[d]imidazol-2-yl)methoxy)phenyl)-2-(methylsulfonyl)propanamide formation at 20 uM after 2 hrs by radio-HPLC/LC-MS/MS analysis in presence of NADPH-generating system/SAM; type: ADME; in short: as §2

T3 sequence (P20815 whole entry): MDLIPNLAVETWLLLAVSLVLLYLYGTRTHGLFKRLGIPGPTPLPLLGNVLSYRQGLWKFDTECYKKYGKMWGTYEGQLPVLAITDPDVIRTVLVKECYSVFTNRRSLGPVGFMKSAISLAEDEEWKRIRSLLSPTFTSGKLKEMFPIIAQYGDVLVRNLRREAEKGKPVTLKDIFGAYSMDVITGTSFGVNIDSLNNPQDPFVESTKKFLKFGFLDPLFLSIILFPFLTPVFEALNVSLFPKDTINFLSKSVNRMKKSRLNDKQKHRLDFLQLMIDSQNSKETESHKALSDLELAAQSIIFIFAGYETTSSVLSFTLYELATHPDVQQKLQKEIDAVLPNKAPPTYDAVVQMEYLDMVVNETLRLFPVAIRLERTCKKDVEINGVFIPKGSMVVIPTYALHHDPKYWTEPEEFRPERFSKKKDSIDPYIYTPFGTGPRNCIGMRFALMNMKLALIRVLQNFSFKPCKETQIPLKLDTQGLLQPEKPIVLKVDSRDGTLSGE
Chain of Cytochrome P450 2D6 (P10635 whole entry): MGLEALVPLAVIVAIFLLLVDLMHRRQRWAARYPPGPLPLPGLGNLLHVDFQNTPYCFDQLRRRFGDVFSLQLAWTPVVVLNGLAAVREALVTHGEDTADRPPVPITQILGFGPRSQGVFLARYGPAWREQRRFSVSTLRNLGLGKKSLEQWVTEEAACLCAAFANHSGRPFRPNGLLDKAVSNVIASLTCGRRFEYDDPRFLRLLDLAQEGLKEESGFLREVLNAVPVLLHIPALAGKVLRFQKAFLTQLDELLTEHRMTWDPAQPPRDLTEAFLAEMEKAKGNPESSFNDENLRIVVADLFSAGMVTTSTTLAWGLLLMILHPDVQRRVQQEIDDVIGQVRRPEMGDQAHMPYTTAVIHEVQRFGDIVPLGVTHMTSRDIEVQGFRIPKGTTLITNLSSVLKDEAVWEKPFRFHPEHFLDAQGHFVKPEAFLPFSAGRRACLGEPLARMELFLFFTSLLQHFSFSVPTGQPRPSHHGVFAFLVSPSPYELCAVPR

Row | Structure (SMILES) | Drug metabolism [1] | Drug metabolism [2] | Drug metabolism [3] | Drug metabolism [4] | Drug metabolism [5] | Drug metabolism [6] | Drug metabolism [7] | Drug metabolism [8] | Drug metabolism [9]
1 | COc1ccc2nc(COc3ccc(CC(S)C(=O)O)cc3)n(C)c2c1 (centres undefined) | metabolite_detected | metabolite_detected |  |  |  |  |  |  | 
2 | COc1ccc2nc(COc3ccc(C[14CH]4SC(=O)NC4=O)cc3)n(C)c2c1.Cl (racemic) |  |  | metabolite_not_detected | metabolite_not_detected | metabolite_not_detected | metabolite_not_detected | metabolite_not_detected | metabolite_detected | metabolite_not_detected
